Test system: E. coli BW25113 ΔtolC growth inhibition, OD615
Assay: growth inhibitors of E. coli tolC mutant, dose response, strain BW25113 ΔtolC::kan (AID 617)
In short: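 Material: E. coli BW25113 ΔtolC::kan bacteria; input: inoculum from 1:1000-diluted 1.5 h subculture; medium: kanamycin-containing LB broth, 50 µg/mL; dosing: compounds in serially diluted dose-response series; incubation: 20 h exposure at 37 °C; measured by: absorbance at 615 nm; control set: chloramphenicol control, 30 µM final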

| SMILES | IC50 |
| --- | --- |
| Cc1csc(SCC(=O)Nc2nc(-c3ccccc3)cs2)n1 | 14.1 µM |
| O=C1c2ccccc2C(Nc2cccc(C(F)(F)F)c2)N1Cc1ccco1 (stereo not drawn) | 7.32 µM |
| O=C(Nc1cnn(Cc2ccc(Cl)cc2Cl)c1)c1noc2c1CCCC2 | 8.39 µM |
| N#Cc1nc(Cc2cccc3ccccc23)oc1NCCCn1ccnc1 | 24.2 µM |
| COc1ccc(Cl)cc1N1CCN(CCNC(=O)Nc2ccccc2C)CC1 | 43.7 µM |
| CCCOC(=O)c1ccc(Oc2c(-c3ccc(O)cc3O)n[nH]c2C)cc1 | 3.26 µM |
| COc1ccc(-c2cc(C(=O)N3CCCc4ccccc43)no2)cc1 | 20.5 µM |
| CCCCCn1c(CN2CCN(c3cccc(Cl)c3)CC2)nc2c1c(=O)n(C)c(=O)n2C | 15.2 µM |
| CCOc1ccc(N(CC(=O)Nc2ccc(C)c(C)c2)S(=O)(=O)c2c(C)noc2C)cc1 | 15.5 µM |
| O=C(CSc1nc(O)c(C2CCCCC2)c(=O)[nH]1)Nc1ccc(Cl)cc1 | 8.66 µM |
| CC(C)Cn1c(N)c(C(=O)NCc2cccs2)c2nc3ccccc3nc21 | 12.9 µM |
| N#Cc1nc(Cc2cccc3ccccc23)oc1NCc1ccc(F)cc1 | 11.7 µM |
| CC(=O)c1c(O)cc(C)n(Nc2nc(C)cc(C)n2)c1=O | 13.1 µM |
| Cc1cccc2cc(CN(Cc3ccco3)C(=O)NC3CCCCC3)c(=O)[nH]c12 | 14.9 µM |
| O=C(Nc1cccc(-c2nnc(-c3ccccc3)o2)c1)c1ccc(Br)o1 | 5.69 µM |
| CCOC(=O)c1cnc(-n2nc(C)cc2C)nc1NC1CCCCC1 | 0.54 µM |
| O=C(c1ccc2c(=O)n(C3CCCC3)c(=S)[nH]c2c1)N1CCN(C2CCCCC2)CC1 | 15 µM |
| Oc1c(CN2CCCCC2)cc(Br)c2cccnc12 | 4.8 µM |
| Clc1ccc(OCCn2ccnc2)c2ccccc12 | 5.58 µM |
| Cn1c(=O)n(CCCOc2ccc(Br)cc2)c2ccccc21 | 13.8 µM |
| CCOC(=O)c1c(NC(=O)CN(CC)CC)sc2c1CCC2 | 13.8 µM |

| SMILES | IC50 |
| --- | --- |
| CCC(Oc1ccccc1)C(=O)Nc1ccc(-c2nnc(-c3ccco3)o2)cc1 (stereo not drawn) | 18.2 µM |
| CCOC(=O)N1CCN(c2nc(-c3ccc(F)cc3)cs2)CC1 | 32.4 µM |
| CC(C)N(Cc1nc(-c2ccc(Cl)cc2)no1)C(=O)c1cccs1 | 18.9 µM |
| Cc1noc(C)c1COC(=O)c1cc(C)n(-c2ccccc2)c1C | 11.5 µM |
| Cc1ccc(-c2nnn(CC(=O)N(Cc3ccco3)C(C(=O)NC(C)(C)C)c3cccs3)n2)o1 (stereo not drawn) | 23.3 µM |
| CCc1ccc2oc(=O)cc(CN(C)Cc3ccccc3)c2c1 | 12.9 µM |
| Clc1ccc(Cl)c(-c2nn3c(COc4ccccc4)nnc3s2)c1 | 0.78 µM |
| CCN(c1ccccc1)S(=O)(=O)c1ccc(NCC2COc3ccccc3O2)nc1 (stereo not drawn) | 14.8 µM |
| CCCCOc1ccc(S(=O)(=O)N2CCCCCC2)cc1 | 23.8 µM |
| Cn1c(=O)c2c(SCc3cccnc3)nc(CC(C)(C)C)nc2n(C)c1=O | 8.18 µM |
| O=C(COc1cccc2ccccc12)N1CCN(c2ccccc2)CC1 | 22.6 µM |
| Fc1ccc(-n2c(Cc3ccccc3)nnc2SCc2nc(-c3cccs3)no2)cc1 | 19.1 µM |
| CCN(CC)c1ccc(C(=O)n2cnc3ccccc32)cc1 | 15 µM |
| COc1cccc(C2/C(=C(/O)c3ccc(C)cc3)C(=O)C(=O)N2Cc2ccco2)c1 (stereo not drawn) | 4.54 µM |
| COc1ccc(Cl)cc1CN1CCN(c2nc(C)cc(C)c2C#N)CC1 | 13.2 µM |
| Cc1ccc(C(=O)N2CCN(c3cccc(Cl)c3)CC2)cc1C | 10.4 µM |
| CCCc1[nH]nc2c1C(c1ccc(OC)c(CSC3=NCCS3)c1)C(C#N)=C(N)O2 (stereo not drawn) | 69.6 µM |
| Cc1ccccc1-c1nc(CN2CCC(C(=O)NCCC3=CCCCC3)CC2)c(C)o1 | 13.9 µM |
| COc1ccc(-c2nc3oc4cc(OC)ccc4c(=O)c3c(=O)n2Cc2ccco2)cc1 | 2.33 µM |
| CCC(C(=O)N1CCN(c2cccc(Cl)c2)CC1)c1ccccc1 (stereo not drawn) | 14.2 µM |
| O=C(c1ccc(COc2ccccc2Cl)o1)N1CCN(c2ccccc2)CC1 | 8.64 µM |

| SMILES | IC50 |
| --- | --- |
| CNc1ccc(C(O)(C(F)(F)F)C(F)(F)F)cc1C(O)(C(F)(F)F)C(F)(F)F | 6.95 µM |
| Cc1c(CCC(=O)O)c(=O)oc2cc3occ(-c4ccc(F)cc4)c3cc12 | 5.48 µM |
| N#CC1=C(N)NC(SCc2ccccc2)=C(C#N)C12CCCCC2 | 2.12 µM |
| Clc1cccc(-c2nc3nc4ccccc4nc3n2Cc2ccco2)c1 | 15 µM |
| CCOc1cc(-c2c(C#N)c(N)nc3c2CCCC3C)ccc1O (stereo not drawn) | 6.26 µM |
| CCCn1c(CNc2ccc(Br)cc2)nc2ccccc21 | 6.22 µM |
| CCCCOc1ccc(S(=O)(=O)n2c(C)nc3ccccc32)cc1 | 11.4 µM |
| CCn1cc(C(=O)Nc2nncs2)c(=O)c2cc(F)c(N3CCN(C(=O)c4ccco4)CC3)cc21 | 0.19 µM |
| O=C(Nc1nnc(-c2ccccc2)o1)c1nc2ccccc2s1 | 1.34 µM |
| CC1CC(C)CN(C(=O)CSc2nnc(-c3ccc(Cl)s3)o2)C1 (stereo not drawn) | 17.4 µM |
| COc1ccc(CCNC(=O)c2cc3sc(Cl)cc3n2C)cc1OC | 30.8 µM |
| O=C(Nc1nnc(-c2ccccc2Cl)o1)c1cccnc1 | 16.7 µM |
| CCOc1cc(S(=O)(=O)N2CCN(Cc3ccccc3)CC2)ccc1Br | 19.3 µM |
| Cc1cc(NC(=O)c2ccccc2)sc1C | 5.59 µM |
| Cc1nc2nc(-c3ccco3)[nH]n2c(=O)c1Cc1ccccc1 | 5.98 µM |
| CN(Cc1ccccc1)c1ncnc2c1cnn2-c1ccccc1 | 12.7 µM |
| CC1CCN(S(=O)(=O)c2ccc(Cl)cc2Br)CC1 | 17.5 µM |
| O=C(CSc1nc2ccccc2o1)Nc1nc2c(s1)CCCC2 | 8.02 µM |
| COc1ccccc1-n1c(=O)oc2ccc(Cl)cc2c1=O | 1.49 µM |
| O=C(c1ccc(COc2ccc3c(c2)CCC3)o1)N1CCN(c2ccccc2)CC1 | 10.7 µM |
| Clc1ccc(C(c2nnnn2C2CCCCC2)N(Cc2cccnc2)Cc2ccco2)cc1 (stereo not drawn) | 14.8 µM |

| SMILES | IC50 |
| --- | --- |
| c1ccc(-n2nnnc2Oc2cccc3cccnc23)cc1 | 7.65 µM |
| CC(C)(C)c1ccc(OCc2nc(-c3ccccn3)no2)c(Br)c1 | 6.81 µM |
| O=C(Nc1ccc2c(c1)OCO2)c1ccc(COc2ccc3c(c2)CCC3)o1 | 7.79 µM |
| Cc1ccc(SCC(=O)N(Cc2nc(-c3ccccc3)no2)C(C)C)cc1 | 10.8 µM |
| COC(=O)c1ccc(O)c(Sc2cc(C(=O)OC)ccc2O)c1 | 1.91 µM |
| CC1(C)COCN1S(=O)(=O)c1ccc(C(=O)Nc2nnc(-c3ccc(Cl)s3)o2)cc1 | < 0.2 µM |
| CCC1CCCCN1C(=O)c1cc(-c2ccc(Cl)c(Cl)c2)on1 (stereo not drawn) | 10.3 µM |
| O=S(=O)(Nc1nc2ccccc2nc1N1CCN(c2ccccn2)CC1)c1ccc(Cl)cc1 | 3.16 µM |
| O=C(Nc1nc2ccccc2s1)C1CCCN1S(=O)(=O)c1ccc(Cl)cc1 (stereo not drawn) | 8.91 µM |
| O=C(CS(=O)(=O)c1ccccc1)Nc1nc(-c2ccccc2)cs1 | 8.07 µM |
| Cn1c(C(=O)N2CCN(c3cccc(C(F)(F)F)c3)CC2)cc2sccc21 | 15.4 µM |
| C=CCn1c(SCC(=O)Nc2nc3ccccc3s2)nnc1-c1ccccc1O | 8.28 µM |
| CCCCc1cc(O)c(CCCC)c(O)c1 | 10.9 µM |
| COc1ccc2[nH]c3c(=O)n(CCCCC(=O)N4CCC(C(N)=O)CC4)c(=S)[nH]c3c2c1 | 10.7 µM |
| Brc1cc(Br)c2ncnc(N3CCCCC3)c2c1 | 34.6 µM |
| O=C1CC(c2ccco2)CC2=C1C1c3ccccc3C(=O)N1c1ccccc1N2 (stereo not drawn) | 22.7 µM |
| Cc1cccc(N2CCN(C(=O)Cc3c(C(=O)O)[nH]c4ccc(Cl)cc34)CC2)c1C | 7.52 µM |
| O=C(Nc1ccc(S(=O)(=O)N2CCCc3ccccc32)cc1)C1CCCO1 (stereo not drawn) | 19.6 µM |
| CC(C)c1nnc(NC(=O)c2c(O)c3cccc4c3n(c2=O)CC4)s1 | 34.7 µM |
| O=c1ccsn1Cc1ccccc1 | 3.15 µM |
